One data set in a line: Stability. It is filed as in vitro ADME. The conditions noted are these: rat. A digest of the protocol: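 Rat blood was spiked at 150 ng mL−1 to compare three stabilisation factors. Anticoagulant (EDTA-K2 or heparin sodium) was tested at 25 °C and 0 °C. Protease inhibitors (pepstatin A, aprotinin, cOmplete cocktail, AEBSF) were tested at 25 °C. Acidification with H2SO4 or HClO4 (0.1–0.3%) was tested at 25 °C and 0 °C. Samples were taken before and at 2, 5, 10, 20, 30 and 60 min, precipitated with organic solvent, centrifuged and analysed by UHPLC-MS/MS. Half-lives were calculated.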

Data set [1] can be described thus: Stability of SP in acidified rat plasma and blood. It is filed as in vitro ADME. A digest of the protocol:
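Blood was acidified with 0.3% perchloric acid. Low- and high-level samples (five replicates each) were held as follows: whole blood at 0 °C for 1 h; […] for 1 h before processing; extracts at 25 °C for 1 h; reconstituted samples in the autosampler at 4 °C for 24 h; plasma at −70 °C for 60 days; and three freeze–thaw cycles (−70 °C to ambient). Read-out was accuracy as deviation from nominal, with acceptance within 15%.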

Data set [2] can be described thus: Pharmacokinetic study after subcutaneous administration. The format is in vivo, Sprague-Dawley rats. A digest of the protocol:
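Twelve Sprague-Dawley rats (6 female, 6 male; 200 ± 20 g) were housed SPF at 22 ± 2 °C on a 12 h light–dark cycle and fasted about 12 h. Each received a single subcutaneous dose of 10 mg kg−1. Orbital blood was taken into pre-acidified EDTA-K2 tubes at 0, 0.5, 1, 2, 3, 5, 10, 20, 30, 45 and 60 min and iced; plasma was spun and analysed by UHPLC-MS/MS (LLOQ 0.1 ng mL−1). Non-compartmental analysis; mean ± SD.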

[3] abbreviates: rats, subcutaneous 10 mg kg^−1, mean ± SD, n = 12.

The values below come from publication PMC9073091 (RSC Advances, 2019).

The term half-life denotes the time needed for the level to fall by half in the phase considered. Low values mean rapid decline, high ones slow decline. By Tmax is commonly meant the time at which the peak concentration occurs.

Where no end group is shown, it is not given here.

As for GQTYTSG [SP, GQTYTSG], the half-life in the data set “Stability” (half-life of SP in blood samples, blood acidified with 0.3% HClO4 (v/v), 0 °C) was greater than 350 min; in the data set “Stability” (half-life, 25 °C, in vitro) it was less than 10 min; in “Stability” (whole blood, half-life of SP in blood samples, EDTA-K2 as anticoagulant, samples kept at 0 °C) it was 11.5 ± 0.22 min; in “Stability” (whole blood, half-life of SP in blood samples, blood acidified with 0.3% H2SO4 (v/v), 0 °C), greater than 350 min; in data set [2] (rat, in vivo, sc, 10 mg/kg), less than 10 min. In addition, the “Accuracy (stability)” value in data set [1] (blood, blood stability (0 °C for 1 h), 0.5 ng mL^−1) is listed as 114.4%; in data set [1] (blood, blood stability (0 °C for 1 h), 300 ng mL^−1), 104.1%; in data set [1] (plasma, auto-sampler stability (4 °C for 24 h), 0.25 ng mL^−1), 110.0%; in data set [1] (plasma, auto-sampler stability (4 °C for 24 h), 150 ng mL^−1) it was 106.7%; in data set [1] (plasma, freeze–thaw stability (three cycles), 0.25 ng mL^−1), 106.4%; in data set [1] (plasma, freeze–thaw stability (three cycles), 150 ng mL^−1), 94.7%. Also, the “Accuracy (stability)” value is recorded as 96.1% in data set [1] (plasma, long-term stability (−70 °C for 60 days), 0.25 ng mL^−1); 94.0% in data set [1] (plasma, long-term stability (−70 °C for 60 days), 150 ng mL^−1); 90.8% in data set [1] (plasma, post-preparation stability (25 °C for 1 h), 0.25 ng mL^−1); 105.3% in data set [1] (plasma, post-preparation stability (25 °C for 1 h), 150 ng mL^−1); 96.4% in data set [1] (plasma, short-term stability (0 °C for 1 h), 0.25 ng mL^−1); 96.0% in data set [1] (plasma, short-term stability (0 °C for 1 h), 150 ng mL^−1). Further, in data set [2] (rat, in vivo, sc, 10 mg/kg), the Tmax is 1.75 min. For the same substance, the “CL (apparent total plasma clearance)” value in data set [2] (setting [3]) came to 17.9 ± 9.96 L/min. In data set [2] (setting [3]), the “Vz (total volume of distribution)” value was determined as 230 ± 118 L.
